An excerpt weighted towards active compounds, which were near 1.2% of everything screened.
A3G deaminase: APOBEC3G (human) deaminase inhibition; Q9HC16; inhibition, % at 20 µM; 330,000 compounds, 0.28% hits; recombinant A3G, ssDNA deamination FAM/TAMRA fluorescence;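 active = inhibition of at least 40% at 20 µM, with no more than 30% in the related APOBEC3A deaminase screen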;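 also: plate controls were DMSO wells with A3G for no effect and wells lacking A3G enzyme for full effect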
Target sequence (Q9HC16 whole entry, looked up): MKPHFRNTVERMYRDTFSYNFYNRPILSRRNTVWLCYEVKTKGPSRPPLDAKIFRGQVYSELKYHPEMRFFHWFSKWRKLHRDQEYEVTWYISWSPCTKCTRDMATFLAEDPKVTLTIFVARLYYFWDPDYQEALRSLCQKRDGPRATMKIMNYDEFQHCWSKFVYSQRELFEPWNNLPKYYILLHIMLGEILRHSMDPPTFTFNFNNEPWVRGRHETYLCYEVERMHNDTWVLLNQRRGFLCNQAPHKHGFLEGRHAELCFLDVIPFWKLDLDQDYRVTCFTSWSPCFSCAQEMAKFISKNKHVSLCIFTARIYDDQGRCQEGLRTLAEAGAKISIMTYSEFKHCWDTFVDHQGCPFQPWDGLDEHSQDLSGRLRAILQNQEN
APOBEC3A inh: human APOBEC3A DNA deaminase inhibition; recombinant A3A, FAM/TAMRA ssDNA deamination fluorescence; inhibition, % at 20 µM; 330,000 compounds, 0.41% hits;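 active = at least 40% inhibition at 20 µM here, with at most 30% in a related deaminase screen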;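 also: plate controls were A3A with DMSO for no effect and wells lacking A3A enzyme for full effect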
Target sequence (P31941 whole entry, looked up): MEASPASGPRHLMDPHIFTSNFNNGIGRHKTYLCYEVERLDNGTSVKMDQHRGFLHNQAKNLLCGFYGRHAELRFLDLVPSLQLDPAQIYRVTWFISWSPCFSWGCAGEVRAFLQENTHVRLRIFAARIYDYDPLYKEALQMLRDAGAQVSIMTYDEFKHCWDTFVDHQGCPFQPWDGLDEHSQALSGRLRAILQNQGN
FN deposit inh: fibronectin deposition inhibition; AH1F fibroblasts, Alexa488-fibronectin deposition fluorescence, overnight; inhibition, % at 12.6 µM; 350,000 compounds, 0.086% hits; AID 743247;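 active = mean inhibition across replicates of 30% or more, regardless of how many single replicates reach that level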;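 also: positive control wells lacked labelled fibronectin entirely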
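Assay system: AH1F fibroblast monolayer, labelled fibronectin deposition. Amount: 10000 cells per well. Also added: labelled fibronectin 24 nM. Compound: single-point pinned compound. Incubation: cell attachment 1 h, compound and FN exposure overnight. Detection: fluorescence after three HBSS washes, excitation 485 nm, emission 525 nm. Read-out: inhibition of fibronectin deposition signal.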
ABHD5 PLIN5 PPI: inhibitors of human ABHD5-perilipin-5 interaction; 360,000 compounds, 0.78% hits; Split G. princeps luciferase complementation, luminescence, 4 h; Q00G26+Q8WTS1; inhibition, % at 4 µM; AID 602281;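 active = inhibition above the mean inhibition across every tested compound plus 3 SD, cut at about 22% in these data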;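 also: 0% = DMSO only wells and the 100% control is not disclosed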
ABHD5 PLIN5 conf: ABHD5-PLIN5 interaction inhibition, confirmed; shares compounds with ABHD5 PLIN5 PPI; AID 651612; 2,200 compounds, 67% hits; biochemical ABHD5-PLIN5 interaction, luminescence; inhibition, % at 4 µM; in the data active = inhibition above about 23%;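 also: 0% = DMSO vehicle wells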
HNF4 split-luc: HNF4 split-luciferase signal hit, counter-screen | HNF4 dimerization, luminescence, biochemical | inhibition, % at 4 µM | AID 651674 | shares compounds with ABHD5 PLIN5 PPI | 2,200 compounds, 77% hits;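 active = mean inhibition across replicate wells exceeding the computed hit threshold, cut at about 13% in these data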;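 also: light from luciferase halves that rejoin when HNF4 fusion proteins dimerize; 0% = DMSO only wells and the 100% control is not given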
* = called active by the depositor; i = inactive; nt = no result given.

SMILES	A3G deaminase	APOBEC3A inh	FN deposit inh	ABHD5 PLIN5 PPI	ABHD5 PLIN5 conf	HNF4 split-luc
CCc1csc(N2[C@H](C#N)[C@@H](c3ccc(-c4cccc(F)c4)cc3)[C@@H]2CO)n1	nt	nt	-4	nt	nt	nt
C#CCOCCOCCOCCNc1nc(N2CCN(C(=O)CCCCCCCCCCNC(=O)[C@@H](CCC(=O)O)n3cc(CCCCCN)nn3)CC2)nc(N2CCN(C(=O)CCCCCCCCCCNC(=O)[C@H](CCCCN)n3cc(C[C@@H](C)CC)nn3)CC2)n1	-7	-4	nt	41*	17	-7
COc1ccc2c3c(n(C)c2c1)[C@H](CO)N(Cc1ccc(Cl)cc1)CC31CN(C(=O)NC(C)C)C1	nt	nt	-15	nt	nt	nt
CC[C@@H](C)[C@H](NC(=O)OC(C)(C)C)c1nnc(S(=O)(=O)Cc2cc(C)ccc2C)o1	-4	-5	nt	61*	72*	102*
CNC[C@H]1Oc2ccc(NS(C)(=O)=O)cc2C(=O)N(C)C[C@@H]1C	nt	nt	4	nt	nt	nt
Cc1ccc(S(=O)(=O)C2CS(=O)(=O)CC2O)cc1 (configuration not stated)	-6	-3	nt	3	nt	nt
CCOC(=O)c1c(-c2ccco2)csc1NC(=O)COC(=O)c1cnccn1	1	11	-5	25*	18	15*
CC(C)c1nnc(NC(=O)c2nc(S(=O)(=O)Cc3ccccc3)ncc2Cl)s1	0	-1	8	35*	85*	68*
C[C@@H]1CN([C@@H](C)CO)S(=O)(=O)c2ccc(C3=CCCC3)cc2O[C@H]1CN(C)C(=O)c1cnccn1	nt	nt	-6	nt	nt	nt
O=C(NCc1ccco1)Nc1ccc2nsnc2c1	-8	-5	nt	38*	50*	82*
COc1ccccc1-c1cnc2c(c1)C(=O)N([C@@H](C)CO)C[C@@H](C)[C@@H](CN(C)C(=O)c1ccncc1)O2	nt	nt	-2	nt	nt	nt
COC(=O)c1cc(=O)n(-c2ccc(F)cc2)c(=Nc2ccc(F)cc2)s1	-7	1	-3	40*	71*	49*
C#CCOCCOCCOCCNc1nc(N2CCN(C(=O)CCCCCCCCCCNC(=O)[C@H](CO)n3cc(CCCCCN)nn3)CC2)nc(N2CCN(C(=O)CCCCCCCCCCNC(=O)[C@H](CCCN=C(N)N)n3cc(C[C@@H](C)CC)nn3)CC2)n1	1	-24	nt	nt	nt	nt
O=C(C1CC1)N1CC2(C1)[C@H](c1ccccc1)[C@@H](CO)N2C(=O)c1cccnc1	nt	nt	-13	nt	nt	nt
COC(=O)/C(=C\c1cc(OC)c(OC)c(OC)c1)c1nc2ccccc2[nH]1	7	1	-1	1	nt	nt
CCOc1cc(/C=C2\CN(CC)C/C(=C\c3ccc(O)c(OCC)c3)C2=O)ccc1O	5	8	1	83*	94*	81*
COc1ccc([C@H]2CC(=O)C=C(/C=C/Cc3ccccc3)C2)cc1	-9	-1	12	26*	38*	32*
CN1CCS/C1=C/C=C1/SC(=S)N(Cc2ccccc2)C1=O	nt	nt	-12	25*	22*	18*
COc1cc(CNCc2ccccn2)ccc1OCc1ccc(Cl)c(Cl)c1	-11	-1	6	20	nt	nt
O=C1C=CC(=O)N1CCNc1ncc(C(F)(F)F)cc1Cl	12	1	2	45*	61*	107*
O=C(C[C@@H]1C[C@@H]2c3cc(NC(=O)C4CCOCC4)ccc3O[C@@H]2[C@H](CO)O1)NCc1ccccc1F	nt	nt	3	nt	nt	nt
COc1cc(/C=C/[N+](=O)[O-])ccc1OC(=O)/C=C/c1ccc(F)cc1	-5	-2	-4	30*	49*	73*
CN(C)c1ccc(-c2[nH][nH]c(=O)c2NC(=O)c2ccc3ccccc3n2)cc1	nt	nt	8	54*	-52	48*
Cc1ccc(S(=O)(=O)N2CCN(C(=O)COC(=O)CCOc3cc(C)ccc3C)CC2)c(C)c1	nt	nt	2	6	nt	nt
O=C1/C(=C/c2ccco2)Oc2c1ccc(O)c2CN1CCCCC1	72	86	-5	8	nt	nt
SMILES	A3G deaminase	APOBEC3A inh	FN deposit inh	ABHD5 PLIN5 PPI	ABHD5 PLIN5 conf	HNF4 split-luc
O=C(NC1CCCCC1)C(c1ccc(-c2ccccc2)cc1)n1c(=O)c(-c2ccco2)nc2ccccc21 (configuration not stated)	nt	nt	3	79*	71*	2
CC(NC(=O)/C=C/c1ccco1)c1nc2ccccc2n1Cc1ccccc1F (configuration not stated)	-8	-1	-11	35*	13	12
O=C(O)c1cccc(N2C(=O)C=CC2=O)c1	nt	nt	3	37*	44*	104*
COc1cccc(-c2ccc3c(c2)[C@@H]2[C@@H](CCN2C(=O)C2CCCCC2)[C@@H](CO)N3)c1	nt	nt	2	nt	nt	nt
Cc1ccc(S(=O)(=O)Nc2ccc3c(c2)nc(CCN2CCCC2)n3C)cc1	-7	-3	-2	19	nt	nt
Cc1nn(-c2ccccn2)c2nc(-c3cccs3)cc(C(=O)NCc3ccco3)c12	-4	-16	nt	35*	14	15*
O=C(/C=C\Nc1ccc2c(c1)OCO2)c1ccc2c(c1)OCO2	-4	-2	23	1	nt	nt
Cc1ccc(S(=O)(=O)N2C[C@H](O)COC[C@@H]3O[C@@H](CC(=O)NCc4ccc5c(c4)OCO5)CC[C@H]32)cc1	nt	nt	-6	nt	nt	nt
CCOC(=O)C1=C(O)/C(=C/c2ccc(-c3ccccc3C(=O)O)o2)SC1=Nc1ccc(C)cc1	nt	nt	-4	27*	12	9
Cc1ccc(C(O)c2ncc(-c3ccccc3C)[nH]2)cc1F (configuration not stated)	nt	nt	1	-1	nt	nt
CN1C(=O)c2cc(NC(=O)C3CC3)ccc2OC[C@@H]2O[C@H](CC(=O)NCC3CCCCC3)CC[C@H]21	nt	nt	0	nt	nt	nt
N#C/C(=C/c1ccc(N2CCCCC2)o1)C(=O)Nc1ccc2ccccc2c1	nt	nt	i	26*	37*	31*
O=C(Oc1ccc(F)cc1)c1cccnc1	-6	1	2	12	nt	nt
COc1ccc(S(=O)(=O)Nc2ccc3c(c2)C(=O)N([C@@H](C)CO)C[C@@H](C)[C@H](CN(C)C(=O)c2ccccc2)OCCCC[C@@H](C)O3)cc1	nt	nt	-1	nt	nt	nt
COc1ccccc1N(C(C)=O)C1=C(Cl)C(=O)c2ccccc2C1=O	nt	nt	42*	93*	100*	111*
O=C(C[C@@H]1C[C@@H]2c3cc(NS(=O)(=O)c4ccc(F)cc4)ccc3O[C@@H]2[C@@H](CO)O1)N1CCc2ccccc2C1	nt	nt	-3	nt	nt	nt
COc1ccccc1-c1ncn(Cc2cccc(-c3ccccc3)c2)c1-c1ccco1	nt	nt	-6	25*	22*	37*
CO[C@H]1CN(C)C(=O)c2ccc(NC(=O)Nc3ccccc3)cc2OC[C@@H](C)N(C(=O)CN(C)C)C[C@@H]1C	nt	nt	-10	nt	nt	nt
CC(C)[C@H](NC(=O)OC(C)(C)C)c1nnc(S(=O)(=O)Cc2c(F)cccc2Cl)o1	-3	-2	nt	71*	85*	108*
O=C(NCc1cccc(F)c1)c1cccc2c1C(=O)c1ccc(N3CCOCC3)cc1S2(=O)=O	-4	1	3	25*	-1	16*

High-throughput results: PubChem, several laboratories
